From ChEMBL document CHEMBL3351723, “New derivatives of lupane triterpenoids disturb breast cancer mitochondria and induce cell death” (Bioorg Med Chem, 2014)
Activity calls are given as the source filed them. No cut-off for these calls is given here.

Columns and labels:
[1] = system: Liver microsome; assay: Effect on mitochondrial transmembrane potential in Wistar Han rat liver mitochondria energized with succinate assessed as mitochondrial transmembrane electropotential at 0.133 ug/mg of protein (reference value: 216.0 +/- 7.4 mV); format: functional
[2] = system: Liver microsome; assay: Effect on mitochondrial transmembrane potential in Wistar Han rat liver mitochondria energized with succinate assessed as ADP depolarization at 0.133 ug/mg of protein (reference value: 34.7 +/- 1.4 mV); format: functional
[3] = system: Liver microsome; assay: Effect on mitochondrial transmembrane potential in Wistar Han rat liver mitochondria energized with succinate assessed as ADP depolarization at 0.333 ug/mg of protein (reference value: 34.7 +/- 1.4 mV); format: functional
[4] = system: Liver microsome; assay: Effect on mitochondrial transmembrane potential in Wistar Han rat liver mitochondria energized with succinate assessed as time duration of lag phase at 0.133 ug/mg of protein (reference value: 82.8 +/- 23.5 sec); format: functional
Summary of the method: (§1)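 Isolated male Wistar rat liver mitochondria (1.5 mg protein) in 125 mM sucrose, 65 mM KCl, 5 mM KH2PO4, 2.5 mM MgCl2, 5 mM HEPES pH 7.4, 30°C, with 3 μM TPP+. Compound added for 1 min, then 10 mM succinate plus 3 μM rotenone. State 3 started with ADP (83.3 nmol/mg protein). ΔΨ read with a TPP+-selective electrode and calculated by the Kamo equation without binding correction.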

[5] = system: Liver microsome; assay: Effect on mitochondrial transmembrane potential in Wistar Han rat liver mitochondria energized with succinate assessed as mitochondrial transmembrane electropotential at 0.133 ug/mg of protein (reference value: 204.2 +/- 5.6 mV); format: functional
[6] = system: Liver microsome; assay: Effect on mitochondrial transmembrane potential in Wistar Han rat liver mitochondria energized with succinate assessed as ADP depolarization at 0.067 ug/mg of protein (reference value: 25.3 +/- 2.1 mV); format: functional
[7] = system: Liver microsome; assay: Effect on mitochondrial transmembrane potential in Wistar Han rat liver mitochondria energized with succinate assessed as ADP depolarization at 0.133 ug/mg of protein (reference value: 25.3 +/- 2.1 mV); format: functional
[8] = system: Liver microsome; assay: Effect on mitochondrial transmembrane potential in Wistar Han rat liver mitochondria energized with succinate assessed as time duration of lag phase at 0.333 ug/mg of protein (reference value: 33.0 +/- 4.6 sec); format: functional; summary of the method: as §1
[9] = system: Liver microsome; assay: Effect on mitochondrial transmembrane potential in Wistar Han rat liver mitochondria energized with succinate assessed as mitochondrial transmembrane electropotential at 0.06 ug/mg of protein (reference value: 198.0 +/- 5.6 mV); format: functional
[10] = system: Hs-578T; assay: Cytotoxicity against human Hs578T cells at 0.125 to 2 ug/ml incubated for 6 hrs folowed by drug wash out and fresh medium addition and measured 3 days after wash out; format: functional, cell-based
[11] = system: Liver mitochondria (Rattus norvegicus); assay: Effect on mitochondrial transmembrane potential in Wistar Han rat liver mitochondria energized with succinate assessed as time duration of lag phase at 1.333 ug/mg of protein (reference value: 40.5 +/- 4.5 sec)
[12] = system: Liver microsome; assay: Reduction in ADP-induced mitochondrial transmembrane electropotential in Wistar Han rat liver mitochondria energized with succinate at >0.3 ug/mg of protein; format: functional
[13] = system: Liver microsome; assay: Effect on mitochondrial transmembrane potential in Wistar Han rat liver mitochondria energized with succinate assessed as mitochondrial transmembrane electropotential at 0.667 ug/mg of protein (reference value: 220.6 +/- 2.5 mV); format: functional; summary of the method: as §1
[14] = system: Liver microsome; assay: Effect on mitochondrial transmembrane potential in Wistar Han rat liver mitochondria energized with succinate assessed as mitochondrial transmembrane electropotential at 1.333 ug/mg of protein (reference value: 220.6 +/- 2.5 mV); format: functional; summary of the method: as §1

`C=C(C)[C@@H]1CC[C@]2(COC(=O)C[n+]3ccc(N(C)C)cc3)CC[C@]3(C)[C@H](CC[C@@H]4[C@@]5(C)CC[C@H](OC(=O)C[n+]6ccc(N(C)C)cc6)C(C)(C)[C@@H]5CC[C@]43C)[C@@H]12.[Cl-].[Cl-]` was tested, and the Activity [1] was 212 mV, the Activity [2] was 29.8 mV and the Activity [3] was 29 mV. The TIME [4] was 0.0233 h.
`C=C(C)[C@@H]1CC[C@]2(COC(=O)CC[n+]3ccc(N(C)C)cc3)CC[C@]3(C)[C@H](CC[C@@H]4[C@@]5(C)CC[C@H](OC(=O)CC[n+]6ccc(N(C)C)cc6)C(C)(C)[C@@H]5CC[C@]43C)[C@@H]12.[Cl-].[Cl-]` was tested, and the Activity [5] was 206 mV, the Activity [6] was 24.7 mV and the Activity [7] was 26.2 mV. It also gave a TIME [8] of 0.00894 h.
`C=C(C)[C@@H]1CC[C@]2(COC(=O)C(CC)[n+]3ccc(N(C)C)cc3)CC[C@]3(C)[C@H](CC[C@@H]4[C@@]5(C)CC[C@H](OC(=O)C(CC)[n+]6ccc(N(C)C)cc6)C(C)(C)[C@@H]5CC[C@]43C)[C@@H]12` (some centres undefined) was tested, and the Activity [9] was 198 mV, the inhibition [10] was “Active” and the TIME [11] was 0.0136 h.
`C=C(C)[C@@H]1CC[C@]2(COC(=O)C[N+](C)(C)C(C)C)CC[C@]3(C)[C@H](CC[C@@H]4[C@@]5(C)CC[C@H](OC(=O)C[N+](C)(C)C(C)C)C(C)(C)[C@@H]5CC[C@]43C)[C@@H]12.[Cl-].[Cl-]` was tested, and the inhibition [12] was “Active”, the Activity [13] was 211 mV and the Activity [14] was 206 mV.
